Experimental data as given in ChEMBL document CHEMBL2034980, “N⁴-Phenyl-substituted 2-acetylpyridine thiosemicarbazones: cytotoxicity against human tumor cells, structure-activity relationship studies and investigation on the mechanism of action” (Bioorg Med Chem, 2012).
Active and inactive are the calls of the source. The calls are words filed in the database; no cut-off is given here.

Legend:
T98G [1] = experiment: Induction of apoptosis in human T98G cells assessed as appearance of autophagolysosomes at 1 uM after 48 hrs by acridine orange/ethidium bromide staining-based microscopy; type: functional, cell-based
Outline: (§1)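 After 48 h at 1 μM, cells were incubated for 15 min in serum-free medium containing 1 μg mL⁻¹ acridine orange and 1 μg mL⁻¹ ethidium bromide. The medium was removed and cells imaged by inverted fluorescence microscopy (530–650 nm). Green/orange nuclear patterns and acidic cytoplasmic vacuoles were scored.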

T98G [2] = experiment: Induction of apoptosis in human T98G cells assessed as membrane blebbing at 1 uM after 48 hrs […]; type: functional, cell-based
U-87MG ATCC [3] = experiment: Induction of apoptosis in human U87 cells assessed as DNA fragmentation at 1 uM after 48 hrs by DAPI staining; type: functional, cell-based
Outline: (§2)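 Cells were treated at 1 μM for 48 h, washed in PBS and fixed in 70% methanol for 30 min at room temperature. They were stained with 0.4 μg mL⁻¹ DAPI for 1 h in the dark, and nuclear condensation and fragmentation were scored by fluorescence microscopy (385–410 nm).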

[4] = Haemolytic activity in human RBC after 1 hr by photometry; type: ADME, cell-based; details: Erythrocyte
Outline: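 Human EDTA blood was spun at 700xg for 10 min and the erythrocytes washed three times in cold PBS pH 7.4, then resuspended in it. Cells were incubated with varying compound concentrations for 1 h at 37 °C with shaking. After centrifugation, released haemoglobin was read at 540 nm to give the IC50. Mean ± SD, n = 4.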

MCF7 [5] = experiment: Induction of apoptosis in human MCF7 cells assessed as chromatin condensation at 1 uM after 48 hrs by DAPI staining; type: functional, cell-based; outline: as §2
T98G [6] = experiment: Induction of apoptosis in human T98G cells assessed as chromatin condensation at 1 uM after 48 hrs by acridine orange/ethidium bromide staining-based microscopy; type: functional, cell-based; outline: as §1
U-87MG ATCC [7] = experiment: Induction of apoptosis in human U87 cells assessed as appearance of autophagolysosomes at 1 uM after 48 hrs by acridine orange/ethidium bromide staining-based microscopy; type: functional, cell-based; outline: as §1
U-87MG ATCC [8] = experiment: Induction of apoptosis in human U87 cells assessed as membrane blebbing at 1 uM after 48 hrs by DAPI staining; type: functional, cell-based
MCF7 [9] = experiment: Induction of apoptosis in human MCF7 cells assessed as appearance of autophagolysosomes at 1 uM after 48 hrs by acridine orange/ethidium bromide staining-based microscopy; type: functional, cell-based; outline: as §1
T98G [10] = experiment: Induction of apoptosis in human T98G cells assessed as DNA fragmentation at 1 uM after 48 hrs by DAPI staining; type: functional, cell-based; outline: as §2
T98G [11] = experiment: Induction of apoptosis in human T98G cells assessed as irregularities in cellular shape at 1 uM after 48 hrs by DAPI staining; type: functional, cell-based
MCF7 [12] = experiment: Induction of apoptosis in human MCF7 cells assessed as membrane blebbing at 1 uM after 48 hrs by DAPI staining; type: functional, cell-based
U-87MG ATCC [13] = experiment: Induction of apoptosis in human U87 cells assessed as chromatin condensation at 1 uM after 48 hrs by DAPI staining; type: functional, cell-based; outline: as §2
U-87MG ATCC [14] = experiment: Induction of apoptosis in human U87 cells assessed as chromatin condensation at 1 uM after 48 hrs by acridine orange/ethidium bromide staining-based microscopy; type: functional, cell-based; outline: as §1
U-87MG ATCC [15] = experiment: Induction of apoptosis in human U87 cells assessed as irregularities in cellular shape at 1 uM after 48 hrs by DAPI staining; type: functional, cell-based
MCF7 [16] = experiment: Induction of apoptosis in human MCF7 cells assessed as irregularities in cellular shape at 1 uM after 48 hrs by DAPI staining; type: functional, cell-based
MCF7 [17] = experiment: Induction of apoptosis in human MCF7 cells assessed as DNA fragmentation at 1 uM after 48 hrs by DAPI staining; type: functional, cell-based; outline: as §2
T98G [18] = experiment: Cytotoxicity against human T98G cells expressing mutant p53 after 48 hrs by MTT assay; type: functional, cell-based; details: for IC50: read-out: IC50
Outline: (§3)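 MTT assay. Cells were grown in DMEM with 10% FBS and penicillin/streptomycin at 37 °C under 5% CO2, seeded at 1–2×10^3 cells/well and treated 12 h later with 1×10^-12 to 1×10^-5 M ([…] from DMSO stock, final DMSO <0.5%) for 48 h. MTT was added at 0.5 mg mL⁻¹, formazan dissolved in DMSO and read at 570 nm. IC50 is the concentration giving 50% cytotoxicity. Quadruplicates, ≥3 independent experiments.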

MCF7 [19] = experiment: Induction of apoptosis in human MCF7 cells assessed as chromatin condensation at 1 uM after 48 hrs by acridine orange/ethidium bromide staining-based microscopy; type: functional, cell-based; outline: as §1
MCF7 [20] = experiment: Cytotoxicity against human MCF7 cells after 48 hrs by MTT assay; type: functional, cell-based; details: for IC50: MCF7, 48 h, read-out: IC50; outline: as §3
MCF7 [21] = experiment: Induction of apoptosis in human MCF7 cells assessed as cell shrinkage at 1 uM after 48 hrs by DAPI staining; type: functional, cell-based
[22] = (§4) Cytotoxicity against human U87 cells expressing wild-type p53 after 48 hrs by MTT assay; type: functional, cell-based, U-87MG ATCC; details: U-87 MG, read-out: IC50; outline: as §3
U-87MG ATCC [23] = experiment: as §4; type: functional, cell-based; outline: as §3
T98G [24] = experiment: Induction of apoptosis in human T98G cells assessed as cell shrinkage at 1 uM after 48 hrs by DAPI staining; type: functional, cell-based
U-87MG ATCC [25] = experiment: Induction of apoptosis in human U87 cells assessed as cell shrinkage at 1 uM after 48 hrs by DAPI staining; type: functional, cell-based
T98G [26] = experiment: Induction of apoptosis in human T98G cells assessed as chromatin condensation at 1 uM after 48 hrs by DAPI staining; type: functional, cell-based; outline: as §2

| Compound | Activity (T98G [1]) | Activity (T98G [2]) | Activity (U-87MG ATCC [3]) | IC50 [4] [nM] | Activity (MCF7 [5]) | Activity (T98G [6]) | Activity (U-87MG ATCC [7]) | Activity (U-87MG ATCC [8]) | Activity (MCF7 [9]) | Activity (T98G [10]) | Activity (T98G [11]) | Activity (MCF7 [12]) | Activity (U-87MG ATCC [13]) | Activity (U-87MG ATCC [14]) | Activity (U-87MG ATCC [15]) | Activity (MCF7 [16]) | Activity (MCF7 [17]) | Activity (T98G [18]) | IC50 (T98G [18]) [nM] | Activity (MCF7 [19]) | also measured |
| --- | --- | --- | --- | --- | --- | --- | --- | --- | --- | --- | --- | --- | --- | --- | --- | --- | --- | --- | --- | --- | --- |
| CC(=NNC(=S)Nc1ccc(I)cc1)c1ccccn1 (mixture of isomers) | Active | Active | Active | > 10000 | Active | Active | Active | Active | Active | Active | Active | Active | Active | Active | Active | Active | Active | Dose-dependent effect | 64 | Active | Activity (MCF7 [20]): Dose-dependent effect; IC50 (MCF7 [20]): 6.6 nM; Activity (MCF7 [21]): Active; IC50 [22]: 59 nM; Activity (U-87MG ATCC [23]): Dose-dependent effect; Activity (T98G [24]): Active; Activity (U-87MG ATCC [25]): Active; Activity (T98G [26]): Active |
| CC(=NNC(=S)Nc1ccccc1F)c1ccccn1 (mixture of isomers) | Active | Active | Active | > 10000 | Active | Active | Active | Active | Active | Active | Active | Active | Active | Active | Active | Active | Active | Dose-dependent effect | 3.1 | Active | Activity (MCF7 [20]): Dose-dependent effect; IC50 (MCF7 [20]): 0.39 nM; Activity (MCF7 [21]): Active; IC50 [22]: 5 nM; Activity (U-87MG ATCC [23]): Dose-dependent effect; Activity (T98G [24]): Active; Activity (U-87MG ATCC [25]): Active; Activity (T98G [26]): Active |
| CC(=NNC(=S)Nc1cccc(I)c1)c1ccccn1 (mixture of isomers) | Active | Active | Active | > 10000 | Active | Active | Active | Active | Active | Active | Active | Active | Active | Active | Active | Active | Active | Dose-dependent effect | 61 | Active | Activity (MCF7 [20]): Dose-dependent effect; IC50 (MCF7 [20]): 45 nM; Activity (MCF7 [21]): Active; IC50 [22]: 84 nM; Activity (U-87MG ATCC [23]): Dose-dependent effect; Activity (T98G [24]): Active; Activity (U-87MG ATCC [25]): Active; Activity (T98G [26]): Active |
| CC(=NNC(=S)Nc1cccc(F)c1)c1ccccn1 (mixture of isomers) | Active | Active | Active | > 10000 | Active | Active | Active | Active | Active | Active | Active | Active | Active | Active | Active | Active | Active | Dose-dependent effect | 12 | Active | Activity (MCF7 [20]): Dose-dependent effect; IC50 (MCF7 [20]): 9 nM; Activity (MCF7 [21]): Active; IC50 [22]: 18 nM; Activity (U-87MG ATCC [23]): Dose-dependent effect; Activity (T98G [24]): Active; Activity (U-87MG ATCC [25]): Active; Activity (T98G [26]): Active |
| CC(=NNC(=S)Nc1ccccc1[N+](=O)[O-])c1ccccn1 (mixture of isomers) | Active | Active | Active | > 10000 | Active | Active | Active | Active | Active | Active | Active | Active | Active | Active | Active | Active | Active | Dose-dependent effect | 6.6 | Active | Activity (MCF7 [20]): Dose-dependent effect; IC50 (MCF7 [20]): 5.7 nM; Activity (MCF7 [21]): Active; IC50 [22]: 4.3 nM; Activity (U-87MG ATCC [23]): Dose-dependent effect; Activity (T98G [24]): Active; Activity (U-87MG ATCC [25]): Active; Activity (T98G [26]): Active |
| CC(=NNC(=S)Nc1ccccc1)c1ccccn1 (mixture of isomers) | Active | Active | Active | > 10000 | Active | Active | Active | Active | Active | Active | Active | Active | Active | Active | Active | Active | Active | Dose-dependent effect | 6.8 | Active | Activity (MCF7 [20]): Dose-dependent effect; IC50 (MCF7 [20]): 0.18 nM; Activity (MCF7 [21]): Active; IC50 [22]: 1.4 nM; Activity (U-87MG ATCC [23]): Dose-dependent effect; Activity (T98G [24]): Active; Activity (U-87MG ATCC [25]): Active; Activity (T98G [26]): Active |
| CC(=NNC(=S)Nc1ccc(F)cc1)c1ccccn1 (mixture of isomers) | Active | Active | Active | > 10000 | Active | Active | Active | Active | Active | Active | Active | Active | Active | Active | Active | Active | Active | Dose-dependent effect | 17 | Active | Activity (MCF7 [20]): Dose-dependent effect; IC50 (MCF7 [20]): 1.2 nM; Activity (MCF7 [21]): Active; IC50 [22]: 10 nM; Activity (U-87MG ATCC [23]): Dose-dependent effect; Activity (T98G [24]): Active; Activity (U-87MG ATCC [25]): Active; Activity (T98G [26]): Active |
